CYP2C9 inh – human CYP2C9 inhibition | AID 777 | CYP2C9 Supersomes, luciferin-H conversion, luminescence | 96,000 tested, 20% active | inhibition, % at 5 µM;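 active means blocking of liver enzyme CYP2C9 beyond about 50% at 5 µM, limit read from the data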
Cav32 inh – blocks human Cav3.2 T-type calcium channel; O95180; Cav3.2-expressing cells, Fluo-4 calcium fluorescence FDSS; hits give low values; B-score at 10 µM; 100,000 tested, 4% active; AID 449739;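 active means single-dose well whose peak fluorescence ratio is a statistical outlier from its plate by either plate-standardised score or position-corrected B-score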
CYP2C19 activ – activators of human cytochrome P450 2C19; recombinant CYP2C19, luciferin-H EGE luminescence; hits give high values; 0 = fully inhibited enzyme, 1 = untreated enzyme; 96,000 tested, under 10 active; activation factor at 5 µM; P33261;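 active means activation factor of at least 2 at 5 µM in the primary screen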;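 further: 0 = wells with 2.5 mM tranylcypromine and 1 = vehicle-only wells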
Rev-RRE block – inhibitors of HIV-1 Rev-RRE RNA interaction; AID 704; inhibition, % at 8 µM; P05866; Rev peptide-RRE RNA binding, FRET; 97,000 tested, 0.79% active;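 active means inhibition above the screen-wide mean plus 3 SD, cut at about 35% in these data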;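 further: 0% = median DMSO wells and 100% = median Neomycin B control wells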
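Assay system: Rev peptide and RRE RNA, both fluorescently labelled; times: 5 min preincubation and 15 min binding, 25 °C; detection: FRET, ex 480 nm, em 540 and 671 nm; read-out basis: % inhibition from 671/540 nm acceptor-to-donor ratio, scaled between controls; benchmarks: DMSO low control, neomycin B high control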
CYP2C9 activ – increases human cytochrome P450 2C9 activity; P11712; recombinant CYP2C9, luciferin-H conversion, luminescence; hits give high values; factor 1 = untreated enzyme, 0 = blocked; activation factor at 5 µM; 96,000 tested, 1.4% active;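 active means activation factor of 2 or more for CYP2C9 at a 5 µM dose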;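 further: 0 = sulfaphenazole-blocked wells and 1 = vehicle-only wells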
CYP2C19 inh – human CYP2C19 inhibition. inhibition, % at 5 µM. P33261. CYP2C19 Supersomes, luciferin-H EGE luminescence, 30 min. 96,000 tested, 21% active;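 active means CYP2C19 inhibition above a set limit at 5 µM in the primary screen, cut at about 50% in these data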;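 further: plate controls were negative control wells for no effect and 2.5 mM tranylcypromine positive control for full effect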
An asterisk follows results filed as active; nt = no result shown. In the library only some 27% were active in any assay of this set; here they are far more common.

SMILES | CYP2C9 inh | Cav32 inh | CYP2C19 activ | Rev-RRE block | CYP2C9 activ | CYP2C19 inh
O=C1C(=O)N(CCCn2ccnc2)C(c2cccnc2)/C1=C(/O)c1ccc(Br)cc1 (configuration not stated) | nt | nt | nt | 2 | nt | nt
O=c1c2ccccc2n(Cc2cccc(F)c2)c(=O)n1C1CCCC1 | 27 | nt | 0.7 | 16 | 0.7 | 32
Cc1noc(C)c1CN1C(=O)NC2(CCc3ccccc3C2)C1=O (configuration not stated) | nt | 0.37 | nt | 6 | nt | nt
COC(=O)c1ccc(-c2nc3cc(Cl)c(N)cc3s2)cc1 | 11 | -0.64 | 0.4 | 26 | 0.9 | 60*
CCn1c(SCC(=O)O)nnc1-c1ccccc1 | 3 | 0.16 | 0.9 | 3 | 1 | 7
COC(=O)C1=C(C(=O)OC)[C@@H]2N(C)c3ccc(OC)cc3[C@@]23C[C@@H](C(=O)OC)N(S(=O)(=O)c2ccc(OC)cc2)C3=N1 | nt | -0.64 | nt | nt | nt | nt
CCO[C@H]1OC(C(N)=O)=C[C@@H](C2CCCCC2)[C@@H]1CCCO | nt | 0.66 | nt | nt | nt | nt
COc1ccc(Cl)cc1NC(=O)CCn1cnc2ccccc2c1=O | -130 | 0.015 | 0.3 | 4 | 2.3* | 66*
Cc1ccc(S(=O)(=O)Nc2ccc3c(c2)ncn3C(C)(C)C)cc1 | 80* | -0.99 | 0.1 | nt | 0.2 | 92*
O=C(CSc1nnc(-c2cccs2)n1Cc1ccccc1)NCc1ccc2c(c1)OCO2 | 79* | -4.7* | 0.5 | 4 | 0.2 | 53*
CN(CCNC(=O)CCNC(=O)Cn1ccc2ccccc2c1=O)Cc1ccccc1 | 9 | 1.5 | 1 | 2 | 0.9 | -4
COc1ccccc1OCC(=O)NCc1ccco1 | 0 | -0.14 | 0.8 | -1 | 1 | 17
Cc1ccc(CNC(=O)C(OC(=O)c2ccco2)C(C)C)cc1 (configuration not stated) | 61* | -1.1 | 0.1 | nt | 0.4 | 86*
CC(=O)Nc1cccc(C(=O)OC(C(=O)c2ccc(C)cc2)c2ccccc2)c1 (configuration not stated) | 76* | -0.029 | 0.6 | 12 | 0.2 | 36
CCn1c(SCC(=O)NCc2ccc3c(c2)OCO3)nnc1-c1cccs1 | 77* | 1.3 | 1 | 0 | 0.2 | 4
CCOC(=O)c1ccc(NS(=O)(=O)c2ccc3[nH]c(=O)[nH]c3c2)cc1 | 75* | 0.062 | 0.7 | 12 | 0.2 | 29
C[C@H](NC(=O)c1nc[nH]c1C(=O)N[C@@H](CCCCNC(=O)OC(C)(C)C)C(=O)OC(C)(C)C)c1ccccc1 | nt | -2.2 | nt | nt | nt | nt
COc1ccc(C)cc1S(=O)(=O)N1CCN(Cc2ccccc2)CC1 | 90* | -0.74 | 0 | 10 | 0.1 | 96*
CCOC(=O)C1=C(C)Nc2nc(=S)[nH]n2C1c1ccc(Cl)cc1 (configuration not stated) | 28 | 0.061 | 0.6 | -2 | 0.7 | 37
Cc1cc2c(c(=O)o1)C(C(C)C)C(C#N)=C(N)O2 (configuration not stated) | 0 | 0.0058 | 0.4 | 5 | 1 | 57*
O=C1NC2NC(=O)N(C(Cc3ccccc3)C(=O)O)C2N1 (configuration not stated) | -17 | 0.58 | 0.7 | 6 | 1.2 | 30
O=C(NNC(=O)c1cc2cc3ccccc3nc2s1)c1cccc(C(F)(F)F)c1 | 11 | nt | 1 | 1 | 0.9 | 2
Fc1ccc2c(c1)C(c1ccc(N3CCOCC3)cc1)=NNC(c1cccs1)=N2 | 84* | -1.9 | 0.1 | 6 | 0.2 | 90*
CCOC(=O)C1CCCN(Cc2ccccc2Cl)C1 (configuration not stated) | 24 | 0.56 | 0.2 | 4 | 0.8 | 80*
CCCn1c(SCC(=O)Nc2nccs2)nnc1-c1cccnc1 | -1 | 0.49 | 0.4 | 5 | 1 | 59*
CC1(OC(=O)CCc2ccccc2)C(=O)C=C2C=C(C3CC3)OC=C2C1=O (configuration not stated) | nt | 0.035 | nt | nt | nt | nt

Screening data as filed in PubChem.
